# Where a SMILES comes first, the peptide text is derived from it.
# Key:
# [1] = Cytotoxicity against mouse EAC cells; format: functional; details: Ehrlich
# MDA-MB-231 = experiment: Cytotoxicity against human MDA-MB-231 cells after 72 hrs by MTS assay; format: functional, cell-based; details: MDA-MB-231, 72 h
# Procedure, shortened: (§1)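 Cells plated at 4 × 10³ cells/well, left overnight, then exposed to increasing concentrations (0.064–40 μM) diluted from DMSO solution into culture medium. After 72 h, MTS/PMS reagent added; absorbance read at 490 nm. Viability = (OD_treat − OD_blank)/(OD_control − OD_blank) × 100%, mean of triplicate wells; DMSO + medium untreated cells as control.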
# Jurkat = experiment: Cytotoxicity against human Jurkat T cells after 72 hrs by MTS assay; format: functional, cell-based; procedure, shortened: as §1
# KB [2] = experiment: Cytotoxicity against human KB cells; format: functional, cell-based
# Pseudomonas aeruginosa = experiment: Antimicrobial activity against Pseudomonas aeruginosa; format: functional
# MOLT-4 = experiment: Cytotoxicity against human MOLT4 cells after 72 hrs by MTS assay; format: functional, cell-based; details: MOLT-4, 72 h; procedure, shortened: as §1
# Candida albicans = experiment: Antimicrobial activity against Candida albicans; format: functional
# [3] = Cytotoxicity against mouse DLA cells; format: functional
# Escherichia coli = experiment: Antimicrobial activity against Escherichia coli; format: functional
# KB [4] = experiment: Cytotoxicity against human KB cells after 72 hrs by MTS assay; format: functional, cell-based; procedure, shortened: as §1
Compound,IC50 (MDA-MB-231) [µM],IC50 (KB [4]) [µM],other results
"CC(C)C[C@@H]1NC(=O)CNC(=O)[C@H](Cc2ccccc2)NC(=O)[C@H](Cc2ccc(O)cc2)NC(=O)[C@@H]2CCCN2C(=O)CNC1=O [Cherimolacyclopeptide E] (HELM PEPTIDE1{F.G.L.G.P.Y}$PEPTIDE1,PEPTIDE1,1:R1-6:R2$$$V2.0)",> 10,> 10,CC50 [1]: 4.96 µM; IC50 (Jurkat): > 10 µM; IC50 (KB [2]): > 10 µM; MIC (Pseudomonas aeruginosa): 6 µg/mL; IC50 (MOLT-4): > 10 µM; MIC (Candida albicans): 6 µg/mL; CC50 [3]: 2.76 µM; MIC (Escherichia coli): 6 µg/mL
"CC(C)C[C@@H]1NC(=O)[C@H](C)NC(=O)[C@H](Cc2ccccc2)NC(=O)[C@H](Cc2ccc(O)cc2)NC(=O)[C@@H]2CCCN2C(=O)CNC1=O (HELM PEPTIDE1{A.L.G.P.Y.F}$PEPTIDE1,PEPTIDE1,1:R1-6:R2$$$V2.0)",7.7,7.8,
"CC(C)C[C@@H]1NC(=O)CNC(=O)[C@H](Cc2ccccc2)NC(=O)[C@H](Cc2ccc(O)cc2)NC(=O)[C@@H]2CCCN2C(=O)[C@H](C)NC1=O (HELM PEPTIDE1{A.P.Y.F.G.L}$PEPTIDE1,PEPTIDE1,1:R1-6:R2$$$V2.0)",10.2,6.3,
"CC(C)C[C@@H]1NC(=O)CNC(=O)[C@H](Cc2ccccc2)NC(=O)[C@H](Cc2ccc(O)cc2)NC(=O)CNC(=O)CNC1=O (HELM PEPTIDE1{F.G.L.G.G.Y}$PEPTIDE1,PEPTIDE1,1:R1-6:R2$$$V2.0)",> 10,> 10,
"C[C@@H]1NC(=O)CNC(=O)[C@H](Cc2ccccc2)NC(=O)[C@H](Cc2ccc(O)cc2)NC(=O)[C@@H]2CCCN2C(=O)CNC1=O (HELM PEPTIDE1{A.G.P.Y.F.G}$PEPTIDE1,PEPTIDE1,1:R1-6:R2$$$V2.0)",> 10,> 10,
"CC(C)C[C@@H]1NC(=O)CNC(=O)[C@H](C)NC(=O)[C@H](Cc2ccc(O)cc2)NC(=O)[C@@H]2CCCN2C(=O)CNC1=O (HELM PEPTIDE1{A.G.L.G.P.Y}$PEPTIDE1,PEPTIDE1,1:R1-6:R2$$$V2.0)",> 10,> 10,
"CC(C)C[C@@H]1NC(=O)CNC(=O)[C@H](Cc2ccccc2)NC(=O)[C@H](Cc2ccc(O)cc2)NC(=O)[C@H](C)NC(=O)CNC1=O (HELM PEPTIDE1{A.Y.F.G.L.G}$PEPTIDE1,PEPTIDE1,1:R1-6:R2$$$V2.0)",> 10,> 10,
COc1cccc2c1C(=O)c1c(O)c3c(c(O)c1C2=O)C[C@@](O)(C(=O)CO)C[C@@H]3O[C@H]1C[C@H](N)[C@H](O)[C@H](C)O1 [DOXORUBICIN],0.04,,
"CC(C)C[C@@H]1NC(=O)CNC(=O)[C@H](Cc2ccccc2)NC(=O)[C@H](C)NC(=O)[C@@H]2CCCN2C(=O)CNC1=O (HELM PEPTIDE1{A.F.G.L.G.P}$PEPTIDE1,PEPTIDE1,1:R1-6:R2$$$V2.0)",> 10,> 10,
